The source made the active and inactive calls. The rule behind the calls is not given here.
Legend:
[1] = Cytotoxicity against rat H9c2 cells assessed as reduction in cell viability after 72 hrs by alamar blue assay; type: cell-based
Procedure, shortened: (§1)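 H9c2 or J774 cells (1 x 10^4/well) in DMEM/10% FBS preincubated 24 h, then exposed 72 h to six concentrations (0.41 to 100 µM) in triplicate, DMSO under 1%. Viability by AlamarBlue, read after 6 h at 570/600 nm; CC50 from three independent experiments; gentian violet positive control.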

[2] = Solubility of the compound in pH 5.5 sodium acetate buffer at 10 uM; settings: pH 5.5, 10 µM
[3] = Cytotoxicity against mouse J774 cells assessed as reduction in cell viability after 72 hrs by alamar blue assay; type: cell-based; procedure, shortened: as §1
Trypanosoma cruzi [4] = experiment: Antitrypanosomal activity against bloodstream trypomastigote stage of Trypanosoma cruzi Y infected in monkey LLC-MK2 cells assessed as reduction in parasite motility measured after 24 hrs by neubauer chamber method; type: functional, organism-based; settings: LLC-MK2, 24 h
Procedure, shortened: (§2)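 Y strain trypomastigotes from LLC-MK2 supernatants, 4x10^5/well, incubated 24 h at 37°C, 5% CO2 with five concentrations; viable parasites counted by motility in Neubauer chamber. Inhibition versus untreated cultures; IC50 by non-linear regression; benznidazole reference.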

[5] = target: Cruzipain (Trypanosoma cruzi) (UniProt P25779); experiment: Inhibition of recombinant Trypanosoma cruzi cruzain at 10 uM preincubated for 10 mins followed by Z-FR-AMC substrate addition measured for 5 mins at 12 secs time interval by […] relative to control
Procedure, shortened: (§3)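 Cruzain 0.5 nM in 0.1 M sodium acetate pH 5.5, 1 mM beta-mercaptoethanol, 0.01% Triton X-100, 25 °C; 10 min preincubation, then Z-FR-AMC 2.5 µM (Km 1 µM). Fluorescence (ex 340, em 440) read continuously 5 min; initial rates versus DMSO control. Screens at 10 µM, two independent runs in triplicate; IC50 from at least seven concentrations, four-parameter fit, at least two curves.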

Trypanosoma cruzi [6] = experiment: (§4) Antitrypanosomal activity against bloodstream trypomastigote stage of Trypanosoma cruzi Y infected in Balb/c mouse assessed as protection against mouse mortality at 25 mg/kg, po qd administered for 5 consecutive days starting from day 5 post infection measured up to 30 days post treatment; type: functional, organism-based
Procedure, shortened: (§5)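 Female BALB/c mice (18-22 g, 6-8 weeks) infected i.p. with 10^4 Y strain bloodstream trypomastigotes in saline; six per group. From day 5, oral dosing once daily for 5 days; vehicle saline with 20% DMSO. Parasitaemia counted as motile parasites in 5 µL tail-vein blood; reduction = (vehicle mean − treated mean)/vehicle mean × 100. Mortality followed to 30 days post-treatment.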

Trypanosoma cruzi [7] = experiment: as §4, with “reduction in blood parasitaemia” for “protection against mouse mortality”, “on day 12 post infection relative” for “up”, “control” for “30 days post treatment”; type: functional; design: scale not given: the % may be the effect or the level left; procedure, shortened: as §5
Trypanosoma cruzi [8] = experiment: Potency index, ratio of benznidazole IC50 to compound IC50 for antitrypanosomal activity against bloodstream trypomastigote stage of Trypanosoma cruzi Y infected in monkey LLC-MK2 cells; type: functional; procedure, shortened: as §2
Trypanosoma cruzi [9] = experiment: Induction of apoptosis in bloodstream trypomastigote stage of Trypanosoma cruzi Y assessed as viable cells at 0.4 uM measured after 24 hrs by Annexin V-FITC/propidium iodide staining based flow cytometry (reference value: 89.73%); type: functional
Trypanosoma cruzi [10] = experiment: Antitrypanosomal activity against bloodstream trypomastigote stage of Trypanosoma cruzi Y infected in Balb/c mouse macrophages assessed as reduction in number of infected cells measured after 3 days by hoeschst staining based confocal microscopic method; type: functional, organism-based
Procedure, shortened: (§6)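 BALB/c peritoneal macrophages (5x10^4/well) in DMEM/10% FBS, infected with trypomastigotes (10:1) for 2 h, washed, held 24 h, then treated 72 h (test at 8, 2, 0.5 µM; benznidazole 5 µM control). Formaldehyde-fixed, Hoechst-stained, imaged by confocal high-content microscopy for infected cells and amastigotes per 100 cells; six determinations; ANOVA with Bonferroni.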

Trypanosoma cruzi [11] = experiment: as §4, with “reduction in blood parasitaemia” for “protection against mouse mortality”, “on day 8 post infection relative” for “up”, “control” for “30 days post treatment”; type: functional; design: scale not given: the % may be the effect or the level left; procedure, shortened: as §5
Trypanosoma cruzi [12] = experiment: Synergistic antitrypanosomal activity against bloodstream trypomastigote stage of Trypanosoma cruzi Y infected in monkey LLC-MK2 cells measured after 24 hrs in presence of benznidazole; type: functional
Procedure, shortened: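 Doubling dilutions of each drug alone or in fixed-ratio combinations tested on trypomastigotes by the 24 h motility assay; combination index by Chou-Talalay method and isobologram.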

Trypanosoma cruzi [13] = experiment: Antitrypanosomal activity against bloodstream trypomastigote stage of Trypanosoma cruzi Y infected in Balb/c mouse macrophages assessed as reduction in number of intracellular amastigotes measured after 3 days by hoeschst staining based confocal microscopic method; type: functional, organism-based; procedure, shortened: as §6
[14] = Safety index, ratio of compound CC50 to gentian violet CC50 for cytotoxicity against rat H9c2 cells; type: cell-based; procedure, shortened: as §1
Trypanosoma cruzi [15] = experiment: Antitrypanosomal activity against bloodstream trypomastigote stage of Trypanosoma cruzi Y assessed as induction of mitochondrial membrane potential loss at 0.4 to 0.8 uM measured after 24 hrs by Rho-123 staining based FACS analysis; type: functional, organism-based
Procedure, shortened: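 Trypomastigotes (1 x 10^7/mL) from LLC-MK2 culture supernatants, exposed 24 h at 37°C in DMEM with FBS; washed in PBS, stained 15 min with 5 µg/mL Rhodamine 123, washed, analysed immediately by flow cytometry; 10,000 events gated on trypomastigote region.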

Trypanosoma cruzi [16] = experiment: Induction of apoptosis in bloodstream trypomastigote stage of Trypanosoma cruzi Y assessed as early apoptotic cells at 0.4 uM measured after 24 hrs by Annexin V-FITC/propidium iodide staining based flow cytometry (reference value: 8.25%); type: functional
[17] = Safety index, ratio of compound CC50 to gentian violet CC50 for cytotoxicity against mouse J774 cells; type: cell-based; procedure, shortened: as §1
Mus musculus = experiment: Toxicity in Balb/c mouse infected with Trypanosoma cruzi Y trypomastigotes assessed as behavioral alteration at 25 mg/kg, po qd administered for 5 consecutive days starting from day 5 post infection; type: organism-based; settings: in vivo; procedure, shortened: as §5
Trypanosoma cruzi [18] = experiment: Induction of apoptosis in bloodstream trypomastigote stage of Trypanosoma cruzi Y assessed as late apoptotic cells at 0.4 uM measured after 24 hrs by Annexin V-FITC/propidium iodide staining based flow cytometry (reference value: 1.51%); type: functional
Trypanosoma cruzi [19] = experiment: Induction of apoptosis in bloodstream trypomastigote stage of Trypanosoma cruzi Y assessed as necrotic cells at 0.4 uM measured after 24 hrs by Annexin V-FITC/propidium iodide staining based flow cytometry (reference value: 0.5%); type: functional
Trypanosoma cruzi [20] = experiment: Antitrypanosomal activity against Trypanosoma cruzi Y trypomastigotes infected in mouse J774 cells measured after […] by contrast phase microscopic method; type: functional, organism-based
[21] = Cytotoxicity against mouse J774 cells; type: cell-based; procedure, shortened: as §1
Cruzipain = Cruzipain (Trypanosoma cruzi, UniProt P25779); experiment: Inhibition of recombinant Trypanosoma cruzi cruzain preincubated for 10 mins followed by Z-FR-AMC substrate addition measured for 5 mins at 12 secs time interval by […] relative to control; procedure, shortened: as §3
Cruzipain, sequence (P25779 whole entry): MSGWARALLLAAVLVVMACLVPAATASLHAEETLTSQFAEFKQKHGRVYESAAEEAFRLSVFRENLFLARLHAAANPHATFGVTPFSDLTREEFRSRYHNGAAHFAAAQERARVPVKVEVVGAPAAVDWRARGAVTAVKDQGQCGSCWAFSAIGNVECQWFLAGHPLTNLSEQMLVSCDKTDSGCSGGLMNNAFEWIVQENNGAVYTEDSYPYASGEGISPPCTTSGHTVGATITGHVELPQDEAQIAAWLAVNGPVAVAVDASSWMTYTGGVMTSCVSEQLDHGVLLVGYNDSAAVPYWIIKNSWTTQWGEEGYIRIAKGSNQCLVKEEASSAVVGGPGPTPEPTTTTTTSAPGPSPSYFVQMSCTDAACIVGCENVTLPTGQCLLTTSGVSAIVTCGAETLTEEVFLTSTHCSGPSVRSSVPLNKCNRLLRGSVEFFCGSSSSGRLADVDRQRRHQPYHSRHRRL

Cruzipain (Trypanosoma cruzi), sequence (P25779 123-467 limits assumed): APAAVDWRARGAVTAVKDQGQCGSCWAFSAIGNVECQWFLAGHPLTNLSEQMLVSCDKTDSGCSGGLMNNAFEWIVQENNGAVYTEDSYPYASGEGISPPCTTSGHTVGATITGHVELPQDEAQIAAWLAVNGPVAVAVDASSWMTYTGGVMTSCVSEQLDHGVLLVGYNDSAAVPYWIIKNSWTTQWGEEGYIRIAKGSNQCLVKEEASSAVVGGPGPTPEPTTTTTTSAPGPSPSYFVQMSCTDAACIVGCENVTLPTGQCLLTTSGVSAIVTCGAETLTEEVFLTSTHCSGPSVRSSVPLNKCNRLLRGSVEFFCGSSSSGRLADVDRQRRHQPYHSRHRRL

| Structure (SMILES) | solubility [2] | IC50 (Trypanosoma cruzi [4]) [µM] | inhibition [5] [%] | CC50 at 72 h [1] [µM] | CC50 at 72 h [3] [µM] | further results |
| --- | --- | --- | --- | --- | --- | --- |
| C/C(=N\Nc1nc(-c2ccc([N+](=O)[O-])cc2)cs1)c1ccc(Cl)c(Cl)c1 | Soluble | > 50 |  | > 50 | > 50 |  |
| C/C(=N\Nc1nc(CCl)cs1)c1ccc(Cl)c(Cl)c1 | Soluble | > 50 | 50 | > 50 | > 50 |  |
| C/C(=N\N=C(\N)S)c1ccc(Cl)c(Cl)c1 |  |  |  |  |  | IC50 (Trypanosoma cruzi [20]): 7.1 µM; CC50 [21]: > 100 µM |
| C/C(=N\Nc1nc(-c2ccc(-c3ccccc3)cc2)cs1)c1ccc(Cl)c(Cl)c1 | Soluble | > 50 | 44 | > 50 | > 50 |  |
| CN(C)c1ccc(C(=C2C=CC(=[N+](C)C)C=C2)c2ccc(N(C)C)cc2)cc1 [GENTIAN VIOLET] |  |  |  | 1.5 |  |  |
| C/C(=N\N=c1\scc(-c2ccccc2)n1-c1ccccc1)c1ccc(Cl)c(Cl)c1 | Soluble | > 50 | 31 | > 50 | > 50 |  |
| C/C(=N\Nc1nc(-c2ccc(Br)cc2)cs1)c1ccc(Cl)c(Cl)c1 | Soluble | > 50 | 43 | > 50 | > 50 |  |
| C/C(=N\N=c1\scc(-c2ccccc2)n1C)c1ccc(Cl)c(Cl)c1 | Soluble | > 50 | 12 | > 50 | > 50 |  |
| C/C(=N\Nc1nc(-c2ccccc2)cs1)c1ccc(Cl)c(Cl)c1 | Soluble | > 50 | 59 | > 50 | > 50 |  |
| C/C(=N\Nc1nc(-c2ccc(Cl)cc2Cl)cs1)c1ccc(Cl)c(Cl)c1 | Soluble | > 50 | 35 | > 50 | > 50 |  |
| C/C(=N\Nc1nc(-c2ccc(Cl)cc2)cs1)c1ccc(Cl)c(Cl)c1 | Soluble | > 50 | 31 | > 50 | > 50 |  |

The next lines start with results.

| solubility [2] | IC50 (Trypanosoma cruzi [4]) [µM] | inhibition [5] [%] | Structure (SMILES) | CC50 at 72 h [1] [µM] | CC50 at 72 h [3] [µM] | further results |
| --- | --- | --- | --- | --- | --- | --- |
| Soluble | 47.7 | 75 | C/C(=N\Nc1nc(-c2ccc(C)cc2)cs1)c1ccc(Cl)c(Cl)c1 | > 50 | > 50 |  |
| Soluble | > 50 |  | C/C(=N\Nc1nc(-c2ccc(Cl)c(Cl)c2)cs1)c1ccc(Cl)c(Cl)c1 | > 50 | > 50 |  |
| Soluble | > 50 | 44 | C/C(=N\Nc1nc(-c2ccc3ccccc3c2)cs1)c1ccc(Cl)c(Cl)c1 | > 50 | > 50 |  |
| Soluble | > 50 | 32 | C/C(=N\Nc1nc(-c2ccc(F)cc2)cs1)c1ccc(Cl)c(Cl)c1 | > 50 | > 50 |  |
| Soluble | 17.8 | 76 | C/C(=N\Nc1nc(-c2ccccc2)c(C)s1)c1ccc(Cl)c(Cl)c1 | > 50 | > 50 |  |
| Soluble | 0.37 | 17 | C/C(=N\Nc1nc(-c2ccccn2)cs1)c1ccc(Cl)c(Cl)c1 | 10.2 | 10.1 | Activity (Trypanosoma cruzi [6]): Active; Activity (Trypanosoma cruzi [7]): 64.1%; Ratio IC50 (Trypanosoma cruzi [8]): 28; Activity (Trypanosoma cruzi [9]): 74.62%; Activity (Trypanosoma cruzi [10]): Dose-dependent effect; Activity (Trypanosoma cruzi [11]): 54.6%; CI (Trypanosoma cruzi [12]): 0.37; Activity (Trypanosoma cruzi [13]): Dose-dependent effect; selectivity ratio [14]: 7; Activity (Trypanosoma cruzi [15]): Active; Activity (Trypanosoma cruzi [16]): 18.05%; selectivity ratio [17]: 22; Activity (Mus musculus): Non-Toxic; Activity (Trypanosoma cruzi [18]): 7.13%; Activity (Trypanosoma cruzi [19]): 0.19% |
| Soluble | > 50 |  | C/C(=N\Nc1nc(-c2cccc([N+](=O)[O-])c2)cs1)c1ccc(Cl)c(Cl)c1 | > 50 | > 50 |  |
| Soluble | 6 | 38 | C/C(=N\Nc1nc(-c2ccc(Cl)c(Cl)c2Cl)cs1)c1ccc(Cl)c(Cl)c1 | 17 | 21.3 |  |
| Soluble | 10.5 | 84 | C/C(=N\Nc1nc(C)c(C)s1)c1ccc(Cl)c(Cl)c1 | > 50 | 41.8 | IC50 (Cruzipain): 9 µM |
| Soluble | 17.1 | 41 | COc1ccc(-c2csc(N/N=C(\C)c3ccc(Cl)c(Cl)c3)n2)cc1 | > 50 | > 50 |  |
| Soluble | 19.1 | 74 | C/C(=N\Nc1nc(-c2ccc(Br)cc2)c(C)s1)c1ccc(Cl)c(Cl)c1 | > 50 | > 50 |  |
| Soluble | 16.8 | 32 | C/C(=N\Nc1nc(-c2ccncc2)cs1)c1ccc(Cl)c(Cl)c1 | 41.9 | 39.8 |  |
| Soluble | 17.1 | 97 | C/C(=N\Nc1nc(C)cs1)c1ccc(Cl)c(Cl)c1 | 26.1 | 33.7 | IC50 (Cruzipain): 0.6 µM |

Source: ChEMBL document CHEMBL4138128, “Structural design, synthesis and pharmacological evaluation of thiazoles against Trypanosoma cruzi” (Eur J Med Chem, 2017)
